Several values for one entry are separate records, joined by “and”; a condition that tells them apart may be missing. Identical values can stand only once. Activity calls are given as the source filed them.
Tests used:
Rattus norvegicus [1] = organism: Rattus norvegicus; experiment: Complete remission of DMBA-induced hormone-dependent mammary carcinoma tumors in rats at 36 mg; assay type: functional
How it was run: (§1)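 Female SD rats bearing DMBA-induced, hormone-dependent mammary adenocarcinoma, with at least one tumor >140 mm², were grouped in tens. Dosing was sc per kg body weight: a single dose daily Monday–Thursday and a double dose Friday. Ovariectomy served as the comparison arm. Complete remission was defined as a tumor no longer palpable. Body weight and tumor area changes were also recorded.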

Rattus norvegicus [2] = organism: Rattus norvegicus; experiment: Complete remission of DMBA-induced hormone-dependent mammary carcinoma tumors in rats at 72 mg; assay type: functional; how it was run: as §1
Rattus norvegicus [3] = organism: Rattus norvegicus; experiment: Final number of DMBA-induced hormone-dependent mammary carcinoma tumors in rats at 36 mg; assay type: functional
How it was run: (§2)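 Sprague-Dawley rats carrying DMBA-induced, hormone-dependent mammary adenocarcinoma, at least one tumor >140 mm², were placed in groups of ten. Compounds were given sc, with doses in mg/kg: a single daily dose Monday to Thursday and a double dose on Friday. Ovariectomy served as a comparator group. New tumors arising during the test were counted.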

Rattus norvegicus [4] = organism: Rattus norvegicus; experiment: Partial remission of DMBA-induced hormone-dependent mammary carcinoma tumors in rats at 18 mg; assay type: functional
How it was run: (§3)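 DMBA-induced, hormone-dependent mammary adenocarcinoma in SD rats. Rats bearing at least one tumor >140 mm² were placed in groups of ten. Compound was given sc as a single dose (mg/kg) daily Monday–Thursday and a double dose on Friday. Tumors were counted at the start and as new tumors; responses were scored as complete remission (not palpable), partial remission (≥50% reduction), no change or progression. Tumor area and body weight were recorded as % change.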

Rattus norvegicus [5] = organism: Rattus norvegicus; experiment: Partial remission of DMBA-induced hormone-dependent mammary carcinoma tumors in rats at 72 mg; assay type: functional; how it was run: as §3
Rattus norvegicus [6] = organism: Rattus norvegicus; experiment: Percent change in body weight DMBA-induced hormone-dependent mammary carcinoma tumors in rats at 18 mg for 7 days; assay type: functional; how it was run: as §3
Rattus norvegicus [7] = organism: Rattus norvegicus; experiment: Percent change in body weight DMBA-induced hormone-dependent mammary carcinoma tumors in rats at 72 mg for 7 days; assay type: functional
Rattus norvegicus [8] = organism: Rattus norvegicus; experiment: Percent change in DMBA-induced hormone-dependent mammary carcinoma tumor area at 36 mg after 28 days; assay type: functional; how it was run: as §3
Rattus norvegicus [9] = organism: Rattus norvegicus; experiment: Percent change in DMBA-induced hormone-dependent mammary carcinoma tumor area at 18 mg after 28 days; assay type: functional; how it was run: as §3
Rattus norvegicus [10] = organism: Rattus norvegicus; experiment: Partial remission of DMBA-induced hormone-dependent mammary carcinoma tumors in rats at 36 mg; assay type: functional; how it was run: as §3
Rattus norvegicus [11] = organism: Rattus norvegicus; experiment: Percent unchanged tumor size of DMBA-induced hormone-dependent mammary carcinoma tumors in rats at 36 mg; assay type: functional
Rattus norvegicus [12] = organism: Rattus norvegicus; experiment: Percent unchanged tumor size of DMBA-induced hormone-dependent mammary carcinoma tumors in rats at 72 mg; assay type: functional
Rattus norvegicus [13] = organism: Rattus norvegicus; experiment: Percent unchanged tumor size of DMBA-induced hormone-dependent mammary carcinoma tumors in rats at 18 mg; assay type: functional
Rattus norvegicus [14] = organism: Rattus norvegicus; experiment: Progression of DMBA-induced hormone-dependent mammary carcinoma tumors in rats at 72 mg; assay type: functional; how it was run: as §3
Rattus norvegicus [15] = organism: Rattus norvegicus; experiment: Progression of DMBA-induced hormone-dependent mammary carcinoma tumors in rats at 18 mg; assay type: functional
Rattus norvegicus [16] = organism: Rattus norvegicus; experiment: Complete remission of DMBA-induced hormone-dependent mammary carcinoma tumors in rats at 18 mg; assay type: functional; how it was run: as §1
Rattus norvegicus [17] = organism: Rattus norvegicus; experiment: Initial tumor number of DMBA-induced hormone-dependent mammary carcinoma in rats at 36 mg; assay type: functional; how it was run: as §3
Rattus norvegicus [18] = organism: Rattus norvegicus; experiment: Initial tumor number of DMBA-induced hormone-dependent mammary carcinoma in rats at 72 mg; assay type: functional; how it was run: as §3
MCF7 [19] = experiment: Inhibition of estrogen receptor positive MCF-7 cell proliferation as percent treated/control cell number after 10 days at 10e-6 M; assay type: functional, Homo sapiens
How it was run: (§4)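 MCF-7 cells were grown in McCoy's 5a medium with fetal bovine serum stripped by DCC (0.5 h, 45 °C). Compounds were dissolved in ethanol (final ≤0.5%) and diluted in complete medium. Cells were seeded at 5×10^4 cells/plate. On day 10, three replicate plates per group were counted by Coulter counter, three counts per plate. Percent T/C = test/control. In a retest, compounds were given at 10^-7 M with 17β-estradiol at 10^-7 or 10^-8 M.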

MCF7 [20] = experiment: Inhibition of estrogen receptor positive MCF-7 cell proliferation as percent treated/control cell number after 10 days at 10e-7 M; assay type: functional, Homo sapiens; how it was run: as §4
MCF7 [21] = experiment: Inhibition of estrogen receptor positive MCF-7 cell proliferation as percent treated/control cell number after 10 days at 10e-7 M with 10e-7 M 17-beta-estradiol; assay type: functional, Homo sapiens; how it was run: as §4
MCF7 [22] = experiment: Inhibition of estrogen receptor positive MCF-7 cell proliferation as percent treated/control cell number after 10 days at 10e-8 M; assay type: functional, Homo sapiens; how it was run: as §4
MCF7 [23] = experiment: Inhibition of estrogen receptor positive MCF-7 cell proliferation as cell number after 10 days at 10e-8 M; assay type: functional, Homo sapiens; how it was run: as §4
MCF7 [24] = experiment: Inhibition of estrogen receptor positive MCF-7 cell proliferation as cell number after 10 days at 10e-9 M; assay type: functional, Homo sapiens; how it was run: as §4
MCF7 [25] = experiment: Inhibition of estrogen receptor positive MCF-7 cell proliferation as percent treated/control cell number after 10 days at 10e-9 M; assay type: functional, Homo sapiens; how it was run: as §4
MCF7 [26] = experiment: Inhibition of estrogen receptor positive MCF-7 cell proliferation as cell number after 10 days at 10e-6 M; assay type: functional, Homo sapiens; how it was run: as §4
MCF7 [27] = experiment: Inhibition of estrogen receptor positive MCF-7 cell proliferation as cell number after 10 days at 10e-7 M and 10e-8 M 17-beta-estradiol; assay type: functional, Homo sapiens; how it was run: as §4
MCF7 [28] = experiment: Inhibition of estrogen receptor positive MCF-7 cell proliferation as cell number after 10 days at 10e-7 M and 10e-7 M 17-beta-estradiol; assay type: functional, Homo sapiens; how it was run: as §4
MCF7 [29] = experiment: (§5) Inhibition of estrogen receptor positive MCF-7 cell proliferation as cell number after 10 days at 10e-7 M; assay type: functional, Homo sapiens; how it was run: as §4
MCF7 [30] = experiment: as §5; assay type: functional, Homo sapiens; how it was run: as §4; remark: listed apart in the source
Rattus norvegicus [31] = organism: Rattus norvegicus; experiment: Initial tumor number of DMBA-induced hormone-dependent mammary carcinoma in rats at 18 mg; assay type: functional; how it was run: as §3
Rattus norvegicus [32] = organism: Rattus norvegicus; experiment: Percent change in DMBA-induced hormone-dependent mammary carcinoma tumor area at 72 mg after 28 days; assay type: functional; how it was run: as §3
[33] = target: T1, Estrogen receptor (Mus musculus) (UniProt O08537+P19785); experiment: Antiestrogenic activity in uterotrophic test in mice at 0.1 ug (experiment 1); assay type: functional
How it was run: (§6)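 Immature female NMRI mice, 20 days old (14.5 ± 1.2 g), randomly grouped 10 per group. Each received a daily sc injection for 3 days of 0.1 mL olive oil solution containing test compound, together with estrone to stimulate uterine growth. Uteri were removed 24 h after the last injection and weighed. Results are reported as % inhibition of the estrone-stimulated uterine weight gain, mean ± SD.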

[34] = target: T1, Estrogen receptor (Mus musculus); experiment: Antiestrogenic activity in uterotrophic test in mice at 5 ug (experiment 2); assay type: functional; how it was run: as §6
[35] = target: T1, Estrogen receptor (Mus musculus); experiment: Antiestrogenic activity in uterotrophic test in mice at 500 ug (experiment 3); assay type: functional; how it was run: as §6
[36] = target: T1, Estrogen receptor (Mus musculus); experiment: Antiestrogenic activity in uterotrophic test in mice at 0 ug (experiment 2); assay type: functional; how it was run: as §6
[37] = target: T1, Estrogen receptor (Mus musculus); experiment: Antiestrogenic activity in uterotrophic test in mice at 0 ug (experiment 3); assay type: functional; how it was run: as §6
[38] = target: T1, Estrogen receptor (Mus musculus); experiment: Antiestrogenic activity in uterotrophic test in mice at 50 ug (experiment 3); assay type: functional; how it was run: as §6
MCF7 [39] = experiment: Inhibition of estrogen receptor positive MCF-7 cell proliferation as percent treated/control cell number after 10 days at 10e-7 M with 10e-8 M 17-beta-estradiol; assay type: functional, Homo sapiens; how it was run: as §4
[40] = target: T1, Estrogen receptor (Mus musculus); experiment: Estrogenic activity in uterotrophic test in mice; No effect; assay type: functional
How it was run: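 Immature (20-day-old) female NMRI mice, 14.5 ± 1.2 g, randomized into groups of 10. Given the test compound sc daily for 3 days in 0.1 mL olive oil. Uteri removed 24 h after the last injection; uterine weight taken as the read-out, means ± SD. Dose in μg.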

[41] = target: T1, Estrogen receptor (Mus musculus); experiment: Inhibitory activity in mouse uterine weight test at 5 ug (experiment 2); assay type: functional
How it was run: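 Antiuterotrophic (Dorfman) assay in immature 20-day-old female NMRI mice, groups of 10. Uterine growth was stimulated with estrone (0.1 μg) and the test compound was given alongside it, sc daily for 3 days in 0.1 mL olive oil. Uteri were taken 24 h after the last dose. Uterine weight is reported as means ± SD and inhibition as % of the estrone-stimulated response.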

[42] = target: T1, Estrogen receptor (Mus musculus); experiment: Inhibitory activity in mouse uterine weight test at 50 ug (experiment 3); assay type: functional
How it was run: (§7)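 Immature female NMRI mice, 20 days old (14.5 ± 1.2 g), in random groups of 10. They received sc injections daily for 3 days of 0.1 mL olive oil containing test compound, with estrone 0.1 μg given to stimulate uterine growth. Uteri were removed 24 h after the last injection and weighed (mean ± SD). Result is percent inhibition of the estrone-stimulated uterine weight gain.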

[43] = target: T1, Estrogen receptor (Mus musculus); experiment: Inhibitory activity in mouse uterine weight test at 500 ug (experiment 3); assay type: functional; how it was run: as §7
Rattus norvegicus [44] = organism: Rattus norvegicus; experiment: Final number of DMBA-induced hormone-dependent mammary carcinoma tumors in rats at 18 mg; assay type: functional; how it was run: as §2
Rattus norvegicus [45] = organism: Rattus norvegicus; experiment: Final number of DMBA-induced hormone-dependent mammary carcinoma tumors in rats at 72 mg; assay type: functional; how it was run: as §2
Rattus norvegicus [46] = organism: Rattus norvegicus; experiment: Percent change in body weight DMBA-induced hormone-dependent mammary carcinoma tumors in rats at 36 mg for 7 days; assay type: functional
[47] = test system: Estrogen receptor (Bos taurus); experiment: Displacement of [3H]estradiol from calf estrogen receptor

T1 sequence (O08537 whole entry, looked up): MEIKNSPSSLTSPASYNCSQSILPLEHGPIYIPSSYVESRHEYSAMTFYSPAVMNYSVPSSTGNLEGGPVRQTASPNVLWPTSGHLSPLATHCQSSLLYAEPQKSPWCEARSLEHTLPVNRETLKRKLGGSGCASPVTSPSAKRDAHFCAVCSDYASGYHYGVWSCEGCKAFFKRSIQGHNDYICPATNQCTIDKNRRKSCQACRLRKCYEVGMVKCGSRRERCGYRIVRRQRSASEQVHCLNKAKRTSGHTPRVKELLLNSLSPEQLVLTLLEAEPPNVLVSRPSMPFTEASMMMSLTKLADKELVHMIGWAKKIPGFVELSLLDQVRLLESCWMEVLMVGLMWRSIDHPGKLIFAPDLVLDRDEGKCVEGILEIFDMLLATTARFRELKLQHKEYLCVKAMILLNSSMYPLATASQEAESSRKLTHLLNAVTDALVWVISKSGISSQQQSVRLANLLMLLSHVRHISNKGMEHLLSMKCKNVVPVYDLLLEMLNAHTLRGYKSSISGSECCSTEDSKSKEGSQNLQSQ
T1 sequence (P19785 whole entry, looked up): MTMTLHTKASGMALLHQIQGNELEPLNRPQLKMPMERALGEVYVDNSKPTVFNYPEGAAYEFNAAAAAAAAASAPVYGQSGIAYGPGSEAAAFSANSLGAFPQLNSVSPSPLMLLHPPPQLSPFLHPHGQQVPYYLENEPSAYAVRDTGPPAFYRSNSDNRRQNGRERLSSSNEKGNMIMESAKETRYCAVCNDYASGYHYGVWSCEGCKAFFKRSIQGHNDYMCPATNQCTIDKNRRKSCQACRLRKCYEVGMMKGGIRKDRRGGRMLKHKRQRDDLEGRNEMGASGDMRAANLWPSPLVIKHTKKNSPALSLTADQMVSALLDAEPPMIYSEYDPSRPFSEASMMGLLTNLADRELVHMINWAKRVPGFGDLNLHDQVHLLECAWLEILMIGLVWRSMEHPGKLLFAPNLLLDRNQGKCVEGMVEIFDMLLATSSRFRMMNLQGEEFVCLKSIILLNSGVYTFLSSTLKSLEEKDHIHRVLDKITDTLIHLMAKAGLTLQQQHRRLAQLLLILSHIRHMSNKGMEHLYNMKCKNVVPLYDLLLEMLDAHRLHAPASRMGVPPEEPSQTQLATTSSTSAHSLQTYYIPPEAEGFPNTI

- Effect [33]: 38.5
- Effect [34]: 36.5
- Effect [35]: 29
- Effect [36]: 10.5
- Effect [37]: 9.9
- Effect [38]: 34.3
- Effect [40]: inactive
- inhibition [41]: 7%
- inhibition [42]: 12%
- inhibition [43]: 31%
- Ka [47]: 1.1e+07 M⁻¹
SMILES: CC(c1cccc(O)c1)C(C)c1cccc(O)c1 (configuration not stated)
- Tumors (Rattus norvegicus [1]): 29%
- Tumors (Rattus norvegicus [2]): 34%
- No. of tumors (Rattus norvegicus [3]): 12
- Tumors (Rattus norvegicus [4]): 11%
- Tumors (Rattus norvegicus [5]): 25%
- Change (Rattus norvegicus [6]): 2.4%
- Change (Rattus norvegicus [7]): 0.9%
- Change (Rattus norvegicus [8]): 105%
- Change (Rattus norvegicus [9]): 188%
- Tumors (Rattus norvegicus [10]): 9%
- Tumors (Rattus norvegicus [11]): 38%
- Tumors (Rattus norvegicus [12]): 16%
- Tumors (Rattus norvegicus [13]): 24%
- Tumors (Rattus norvegicus [14]): 25%
- Tumors (Rattus norvegicus [15]): 51%
- Tumors (Rattus norvegicus [16]): 14%
- No. of tumors (Rattus norvegicus [17]): 22
- No. of tumors (Rattus norvegicus [18]): 26
- T/C (MCF7 [19]): 71%
- T/C (MCF7 [20]): 92% and 77%
- T/C (MCF7 [21]): 107%
- T/C (MCF7 [22]): 82%
- Cell number (MCF7 [23]): 35900
- Cell number (MCF7 [24]): 39800
- T/C (MCF7 [25]): 91%
- Cell number (MCF7 [26]): 32200
- Cell number (MCF7 [27]): 8000
- Cell number (MCF7 [28]): 7100
- Cell number (MCF7 [29]): 6100
- Cell number (MCF7 [30]): 33600
- No. of tumors (Rattus norvegicus [31]): 21
- Change (Rattus norvegicus [32]): 6%
- T/C (MCF7 [39]): 121%
- No. of tumors (Rattus norvegicus [44]): 16
- No. of tumors (Rattus norvegicus [45]): 22
- Change (Rattus norvegicus [46]): 1.6%
